Results: ChEMBL document CHEMBL4004807 (J Med Chem, 2017)
Active and inactive are the calls of the source. No cut-off for these calls is given here.

Legend:
Prostacyclin receptor [1] = target: T1, Prostacyclin receptor (Homo sapiens, UniProt P43119); test: Agonist activity at IP receptor in PAH patient-derived primary pulmonary arterial smooth muscle cells assessed as induction of cAMP levels after 1 hr by HTRF method; type: functional
[2] = Total clearance in Sprague-Dawley rat plasma at 2 mg/kg, iv or 10 mg/kg, po; type: ADME, organism-based
[3] = Volume of distribution at steady state in Sprague-Dawley rat at 2 mg/kg, iv or 10 mg/kg, po; type: ADME, organism-based; conditions: in vivo
[4] = target: Prostaglandin E2 receptor EP2 subtype (Homo sapiens) (UniProt P43116); test: Agonist activity at recombinant human EP2 receptor expressed in CHO-K1 cells assessed as increase in intracellular cAMP level up to 10 uM after 1 hr incubation by HTRF method; type: functional, cell-based
Chain of Prostaglandin E2 receptor EP2 subtype (Homo sapiens) (P43116 whole entry): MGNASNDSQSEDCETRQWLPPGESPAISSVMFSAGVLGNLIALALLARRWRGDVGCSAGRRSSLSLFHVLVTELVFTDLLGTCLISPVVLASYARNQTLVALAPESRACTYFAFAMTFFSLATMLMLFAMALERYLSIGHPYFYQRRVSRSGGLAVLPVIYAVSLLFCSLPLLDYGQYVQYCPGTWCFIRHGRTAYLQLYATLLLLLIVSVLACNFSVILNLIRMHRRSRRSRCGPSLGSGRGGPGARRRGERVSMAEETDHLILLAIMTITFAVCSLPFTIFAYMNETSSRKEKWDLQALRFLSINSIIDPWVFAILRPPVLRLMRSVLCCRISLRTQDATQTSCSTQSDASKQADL

Prostacyclin receptor [5] = target: T1, Prostacyclin receptor; test: Ratio of IC50 for IP receptor in human primary platelets to EC50 for recombinant human IP receptor expressed in CHO-K1 cells; type: cell-based
Rattus norvegicus [6] = test: AUC (0 to infinity) in Sprague-Dawley rat at 10 mg/kg, po; type: ADME, organism-based; set-up: dose 10 mg/kg, route oral, time infinity; conditions: in vivo
Outline: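 Sprague-Dawley rats, single oral dose of 10.0 mg/kg; AUC0-inf from plasma concentrations.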

[7] = target: T2, Prostaglandin E2 receptor EP3 subtype (Homo sapiens, UniProt P43115); test: Agonist activity at recombinant human EP3v6 receptor expressed in melanophores assessed as induction of pigment redistribution up to 10 uM after 90 mins; conditions: 1.5 h
T2 sequence (P43115 whole entry): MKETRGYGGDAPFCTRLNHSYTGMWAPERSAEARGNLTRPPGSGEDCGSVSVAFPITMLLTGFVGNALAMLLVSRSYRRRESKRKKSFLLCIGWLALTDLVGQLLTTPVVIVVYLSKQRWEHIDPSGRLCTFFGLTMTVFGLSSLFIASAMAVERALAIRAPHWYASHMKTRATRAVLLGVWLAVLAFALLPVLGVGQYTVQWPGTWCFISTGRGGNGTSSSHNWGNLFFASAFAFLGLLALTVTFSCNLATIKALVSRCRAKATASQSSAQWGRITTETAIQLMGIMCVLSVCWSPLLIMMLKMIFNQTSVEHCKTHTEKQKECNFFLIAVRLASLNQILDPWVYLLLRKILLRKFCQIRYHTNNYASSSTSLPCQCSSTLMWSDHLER
Outline: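 Melanophores electroporated with 20 μg human EP3v6 plasmid per 400 μL cells, grown 48 h at 27 °C. Assay buffer 0.7× PBS pH 7.3 with 20 nM melatonin to aggregate pigment, 90 min at room temperature, 650 nm baseline; compounds added (10-point, 5-fold dilutions, top 10 μM final), 90 min room temperature, absorbance reread.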

Rattus norvegicus [8] = test: Inhibition of right ventricle hypertrophic response in Sprague-Dawley rat monocrotaline model of pulmonary arterial hypertension assessed as reduction of MCT-induced increase in ratio of right ventricular weight to left ventricle plus septum weight administered via oral gavage twice daily for 21 consecutive days starting 24 hrs after monocrotaline challenge; type: functional
Outline: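 Male rats given 60 mg/kg monocrotaline sc on day 1 (sham: saline) under 30 mg/kg ip pentobarbital; from next day for 20 days dosed by oral gavage twice daily at 10 or 30 mg/kg in 20% HPBCD in saline (vehicle control). Day 21: RV/(LV+S) weights; mPAP via catheter under 60 mg/kg pentobarbital (30 mg/kg group, n = 5); H&E lung sections, 5 animals/group.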

[9] = target: Prostaglandin E2 receptor EP4 subtype (Homo sapiens) (UniProt P35408); test: Agonist activity at recombinant human EP4 receptor expressed in CHO-K1 cells assessed as increase in intracellular cAMP level up to 10 uM after 1 hr incubation by HTRF method; type: functional, cell-based
Chain of Prostaglandin E2 receptor EP4 subtype (Homo sapiens) (P35408 whole entry): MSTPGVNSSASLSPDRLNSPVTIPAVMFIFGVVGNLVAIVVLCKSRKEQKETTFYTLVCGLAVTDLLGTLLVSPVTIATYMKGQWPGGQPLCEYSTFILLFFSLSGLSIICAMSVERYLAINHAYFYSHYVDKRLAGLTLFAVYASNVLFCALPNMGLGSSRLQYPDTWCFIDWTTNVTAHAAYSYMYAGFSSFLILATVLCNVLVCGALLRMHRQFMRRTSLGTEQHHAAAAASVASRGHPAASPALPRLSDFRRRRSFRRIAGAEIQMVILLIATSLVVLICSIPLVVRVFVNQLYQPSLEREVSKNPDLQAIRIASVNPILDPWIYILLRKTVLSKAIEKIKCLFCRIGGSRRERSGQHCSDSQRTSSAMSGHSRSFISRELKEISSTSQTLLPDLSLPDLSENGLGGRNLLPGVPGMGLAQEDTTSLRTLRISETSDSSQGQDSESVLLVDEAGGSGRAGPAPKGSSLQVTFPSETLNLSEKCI

[10] = Selectivity ratio of EC50 for recombinant rat IP receptor expressed in CHO-K1 cells to EC50 for recombinant human IP receptor expressed in CHO-K1 cells; type: cell-based
Plasma = test: Drug level in bile-duct cannulated rat plasma treated with 2-(((1r,4r)-4-(((4-chlorophenyl)(phenyl)carbamoyloxy)methyl)cyclohexyl)methoxy)acetic acid; type: ADME, cell-free
[11] = target: Prostacyclin receptor (Rattus norvegicus) (UniProt P43253); test: Intrinsic activity at recombinant rat IP receptor expressed in CHO-K1 cells assessed as increase in intracellular cAMP level at 10 uM after 1 hr incubation by HTRF method relative to iloprost; type: functional, cell-based
Chain of Prostacyclin receptor (Rattus norvegicus) (P43253 whole entry): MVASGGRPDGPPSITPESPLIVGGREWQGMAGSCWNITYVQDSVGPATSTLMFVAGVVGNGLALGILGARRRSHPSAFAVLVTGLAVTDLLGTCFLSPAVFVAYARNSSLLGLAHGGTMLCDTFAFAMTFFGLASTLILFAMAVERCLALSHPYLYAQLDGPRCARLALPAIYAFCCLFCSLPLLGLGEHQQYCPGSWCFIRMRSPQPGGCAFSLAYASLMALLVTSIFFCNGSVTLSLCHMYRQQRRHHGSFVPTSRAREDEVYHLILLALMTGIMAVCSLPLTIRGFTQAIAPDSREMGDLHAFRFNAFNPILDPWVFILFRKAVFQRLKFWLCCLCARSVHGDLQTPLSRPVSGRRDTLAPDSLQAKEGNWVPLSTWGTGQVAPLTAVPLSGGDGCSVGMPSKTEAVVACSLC
Outline: (§1)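 Stably transfected CHO-K1 clones with receptor expression kept minimal to avoid receptor reserve. Cells at 200 000/mL in PBS with 1 mM IBMX and 0.2% BSA. 10-point 5-fold dilution series, top 10 μM, tested in triplicate plates, 1 h at room temperature. HTRF cAMP read by time-resolved fluorescence.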

[12] = Half life in human microsomes; type: ADME, Microsome
[13] = target: T3, Prostaglandin D2 receptor (Homo sapiens) (UniProt Q13258); test: Intrinsic activity at recombinant human DP1 receptor expressed in CHO-K1 cells assessed as increase in intracellular cAMP level after 1 hr incubation by HTRF method relative to prostaglandin D2; type: functional, cell-based
T3 sequence (whole entry): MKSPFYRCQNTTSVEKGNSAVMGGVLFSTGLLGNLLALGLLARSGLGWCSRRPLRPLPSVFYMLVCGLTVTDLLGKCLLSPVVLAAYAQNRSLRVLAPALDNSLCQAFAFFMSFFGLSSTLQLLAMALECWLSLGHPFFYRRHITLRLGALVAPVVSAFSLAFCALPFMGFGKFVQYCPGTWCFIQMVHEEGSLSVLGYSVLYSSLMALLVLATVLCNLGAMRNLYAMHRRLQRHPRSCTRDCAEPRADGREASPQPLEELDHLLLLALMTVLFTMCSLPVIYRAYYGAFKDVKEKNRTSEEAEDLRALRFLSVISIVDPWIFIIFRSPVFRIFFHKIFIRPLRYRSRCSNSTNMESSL
Outline: (§2)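 CHO-K1 clonal line stably expressing DP1 at minimal level; HTRF cAMP assay, 1 h incubation at room temperature, time-resolved fluorescence read-out.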

Prostacyclin receptor [14] = target: T1, Prostacyclin receptor; test: Intrinsic activity at recombinant human IP receptor expressed in CHO-K1 cells assessed as increase in intracellular cAMP level at 10 uM after 1 hr incubation by HTRF method relative to iloprost; type: functional, cell-based; outline: as §1
[15] = Half life in rat microsomes; type: ADME, Microsome
Prostacyclin receptor [16] = target: T1, Prostacyclin receptor; test: Agonist activity at recombinant human IP receptor expressed in CHO-K1 cells assessed as increase in intracellular cAMP level after 1 hr incubation by HTRF method; type: functional, cell-based
Outline: (§3)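 CHO-K1 clonal lines stably expressing IP at minimal levels; cells in PBS with 1 mM IBMX and 0.2% BSA, 200 000 cells/mL. 10-point, 5-fold DMSO serial dilution, top 10 μM; 1 h at room temperature, then HTRF cAMP-D2 and cryptate reagents in lysis buffer, 1 h, time-resolved fluorescence.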

[17] = target: T4, Prostaglandin D2 receptor (Homo sapiens, UniProt Q13258); test: Agonist activity at recombinant human DP1 receptor expressed in CHO-K1 cells assessed as increase in intracellular cAMP level after 1 hr incubation by HTRF method; type: functional, cell-based; outline: as §2
T4 sequence (Q13258 whole entry): T3 sequence (whole entry)

Prostacyclin receptor [18] = target: Prostacyclin receptor (Rattus norvegicus, UniProt P43253); test: Agonist activity at recombinant rat IP receptor expressed in CHO-K1 cells assessed as increase in intracellular cAMP level after 1 hr incubation by HTRF method; type: functional, cell-based; outline: as §3
Chain of Prostacyclin receptor (Rattus norvegicus, UniProt P43253) (P43253 whole entry): as the sequence (P43253 whole entry) above

T1 sequence (P43119 whole entry): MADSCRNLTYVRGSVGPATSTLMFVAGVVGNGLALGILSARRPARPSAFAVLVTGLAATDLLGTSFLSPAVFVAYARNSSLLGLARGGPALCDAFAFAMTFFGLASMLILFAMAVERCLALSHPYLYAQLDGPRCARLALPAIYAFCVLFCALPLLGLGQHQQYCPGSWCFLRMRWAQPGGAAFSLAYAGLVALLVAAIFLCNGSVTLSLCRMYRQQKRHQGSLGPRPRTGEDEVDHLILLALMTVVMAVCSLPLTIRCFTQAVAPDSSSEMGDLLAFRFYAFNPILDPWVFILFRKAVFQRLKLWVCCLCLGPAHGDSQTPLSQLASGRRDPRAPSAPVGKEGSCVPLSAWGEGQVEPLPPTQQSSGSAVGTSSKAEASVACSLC

SMILES	Ratio IC50/EC50 (Prostacyclin receptor [5])	Ratio EC50 [10]	other results
O=C(O)COC[C@H]1CC[C@H](COC(=O)N(c2ccccc2)c2cccc(F)c2)CC1	2 to 10	10 to 30	Activity (Prostacyclin receptor [1]): Active; clearance [2]: 20 mL/min/kg; Vd [3]: 2.74 L/kg; Activity [4]: inactive; AUC (Rattus norvegicus [6]): 7900 ng·h/mL; Activity [7]: Active; inhibition (Rattus norvegicus [8]): Dose-dependent effect; Activity [9]: inactive
COc1cccc(N(C(=O)OC[C@H]2CC[C@H](COCC(=O)O)CC2)c2ccccc2)c1	2 to 10	10 to 30	Vd [3]: 6.3 L/kg; AUC (Rattus norvegicus [6]): 1900 ng·h/mL
O=C(COC[C@H]1CC[C@H](COC(=O)N(c2ccc(O)cc2)c2ccc(Cl)cc2)CC1)NCCS(=O)(=O)O			Drug metabolism (Plasma): Metabolite_Detected
CC(C)N(CCCCOCC(=O)O)c1cnc(-c2ccccc2)c(-c2ccccc2)n1			Activity (Prostacyclin receptor [1]): Active
O=C(O)COC[C@H]1CC[C@H](COC(=O)N(c2ccccc2)c2ccc(F)cc2)CC1	2 to 10	10 to 30	clearance [2]: 30 mL/min/kg; Vd [3]: 6.2 L/kg; AUC (Rattus norvegicus [6]): 7900 ng·h/mL
COc1ccc(N(C(=O)OC[C@H]2CC[C@@H](COCC(=O)O)CC2)c2ccccc2)cc1	2 to 10	10 to 30	
O=C(O)COC[C@H]1CC[C@@H](COC(=O)N(c2ccccc2)c2cccc(F)c2)CC1	2 to 10	10 to 30	
O=C(O)COC[C@H]1CC[C@@H](COC(=O)N(c2ccccc2)c2ccccc2)CC1	2 to 10	10 to 30	
O=C(O)COC[C@H]1CC[C@@H](COC(=O)N(c2ccccc2)c2cccc(Cl)c2)CC1			Intrinsic activity [11]: 88%; half-life [12]: > 1 h; Intrinsic activity [13]: 30%; Intrinsic activity (Prostacyclin receptor [14]): 80%; half-life [15]: > 1 h
O=C(O)COC[C@H]1CC[C@H](COC(=O)N(c2ccc(F)cc2)c2ccc(F)cc2)CC1	2 to 10	10 to 30	
O=C(O)COC[C@H]1CC[C@H](COC(=O)N(c2ccc(O)cc2)c2ccc(Cl)cc2)CC1			Drug metabolism (Plasma): Metabolite_Detected
COc1ccc(N(C(=O)OC[C@H]2CC[C@H](COCC(=O)O)CC2)c2ccccc2)cc1	2 to 10	10 to 30	clearance [2]: 56.7 mL/min/kg; Vd [3]: 0.71 L/kg; AUC (Rattus norvegicus [6]): 3400 ng·h/mL
O=C(O)COC[C@H]1CC[C@H](COC(=O)N(c2ccccc2)c2ccc(F)c(F)c2)CC1	2 to 10	10 to 30	clearance [2]: 10 mL/min/kg; Vd [3]: 1.1 L/kg; AUC (Rattus norvegicus [6]): 4500 ng·h/mL
O=C(O)COC[C@H]1CC[C@H](COC(=O)N(c2ccccc2)c2ccccc2)CC1	2 to 10	10 to 30	
O=C(O)COC[C@H]1CC[C@H](COC(=O)N(c2cccc(F)c2)c2ccc(Cl)c(F)c2)CC1	2 to 10	10 to 30	
O=C(O)COC[C@H]1CC[C@H](COC(=O)N(c2ccc(F)cc2)c2cccc(F)c2)CC1	2 to 10	10 to 30	
Cc1ccc(N(C(=O)OC[C@H]2CC[C@H](COCC(=O)O)CC2)c2ccccc2)cc1	2 to 10	10 to 30	
COc1ccc(N(C(=O)OC[C@H]2CC[C@H](COCC(=O)O)CC2)c2cccc(F)c2)cc1	2 to 10	10 to 30	
CC(C)N(CCCCOCC(=O)NS(C)(=O)=O)c1cnc(-c2ccccc2)c(-c2ccccc2)n1 [SELEXIPAG]	2 to 10	10 to 30	EC50 (Prostacyclin receptor [16]): 0.006 µM; EC50 [17]: 0.1 µM; EC50 (Prostacyclin receptor [18]): 0.2 µM
O=C(O)COC[C@H]1CC[C@H](COC(=O)N(c2ccccc2)c2ccc(Cl)c(F)c2)CC1	2 to 10	10 to 30	clearance [2]: 13.3 mL/min/kg; Vd [3]: 3.5 L/kg; AUC (Rattus norvegicus [6]): 2600 ng·h/mL
O=C(O)COC[C@H]1CC[C@H](COC(=O)N(c2ccccc2)c2ccc(F)c(Cl)c2)CC1	2 to 10	10 to 30	
O=C(O)COC[C@H]1CC[C@H](COC(=O)N(c2ccc(Cl)cc2)c2cccc(F)c2)CC1	2 to 10	10 to 30	
CC#CCC(C)[C@H](O)/C=C/[C@@H]1[C@H]2C/C(=C/CCCC(=O)O)C[C@H]2C[C@H]1O (stereo not given in full) [ILOPROST]			Activity [7]: Active
